Article PMC3071016 (Biochimica et biophysica acta, 2010)
Changes are numbered by the printed parent chain. Marks after values point to notes of the source that are not given here. Starred links: 1 amine or outer side, 2 acyl side, 3 side chain; linkers in the order of their positions; H or OH if unused. Non-standard residues stand in square brackets, D forms with d. Residues, ends and D or L forms follow the SMILES beside them. *: point of attachment. X2 = CN(C)c1ccc2c(-c3ccc(C(=O)*)cc3C(=O)[O-])c3ccc(=[N+](C)C)cc-3oc2c1; Isoquinoline5sulfonyl = O=S(=O)(c1cccc2cnccc12)*; X1 = O=C(CCCCCNCCN[*:1])[*:2]

Tests used:
PKGIα [1] = details: reported in the literature; cited from earlier work
PKGIα [2] = target: T1, PKGIα (Bos taurus, UniProt P00516); experiment: FI displacement assay; format: binding, bovine
T1 sequence (P00516 1-671): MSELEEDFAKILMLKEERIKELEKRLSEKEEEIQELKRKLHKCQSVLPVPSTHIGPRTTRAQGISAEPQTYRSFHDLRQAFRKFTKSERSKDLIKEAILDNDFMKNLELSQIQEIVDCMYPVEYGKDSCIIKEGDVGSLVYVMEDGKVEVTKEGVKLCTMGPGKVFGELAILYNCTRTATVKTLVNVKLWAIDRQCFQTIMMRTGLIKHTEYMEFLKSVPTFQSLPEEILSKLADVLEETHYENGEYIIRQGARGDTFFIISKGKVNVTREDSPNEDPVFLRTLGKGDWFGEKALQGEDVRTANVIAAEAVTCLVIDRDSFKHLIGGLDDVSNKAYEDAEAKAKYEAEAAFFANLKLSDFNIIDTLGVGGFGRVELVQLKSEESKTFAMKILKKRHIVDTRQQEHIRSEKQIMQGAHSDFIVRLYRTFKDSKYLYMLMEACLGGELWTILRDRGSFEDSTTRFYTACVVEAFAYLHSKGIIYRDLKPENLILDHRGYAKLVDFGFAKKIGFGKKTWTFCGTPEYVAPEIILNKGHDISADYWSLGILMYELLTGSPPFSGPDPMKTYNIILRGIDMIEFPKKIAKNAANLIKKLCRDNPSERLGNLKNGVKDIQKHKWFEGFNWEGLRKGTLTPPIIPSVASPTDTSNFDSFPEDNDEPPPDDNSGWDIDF

PKGIα [3] = target: T2, PKGIα (Homo sapiens, UniProt Q13976); experiment: FA displacement assay; format: binding; details: for log IC50, PKGIα, FA (displacement): displacement of ARC-1059 (2 nM) from PKGIα (4 nM), cGMP 1 μM, logarithm of IC50
T2 sequence (Q13976 1-671): T1 sequence (P00516 1-671) with K265T, N275S

PKGIα [4] = target: T1, PKGIα; experiment: Radioactive inhibition assay; format: biochemical, bovine
PKGIα [5] = target: T2, PKGIα; experiment: FA direct binding assay; details: addition of cGMP in the absence of Mg2+
[6] = tested on: vascular smooth muscle cells in intact cerebral arteries; experiment: Fluorescence imaging of vascular smooth muscle cells in intact arteries; format: cell-based, rat
Method in brief: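 Isolated intact rat cerebral arteries incubated at room temperature in Hepes buffer with the TAMRA-labelled test compound (100 nM, 1 μM or 10 μM) for 20, 40 or 60 min, then washed 3 times. Imaged by confocal scanning laser microscopy at 20× and 40×, with TAMRA excited at 568 nm (krypton–argon laser). Fluorescein-labelled reference peptide (2 μM) with TOTO-3 nuclear stain (488/647 nm excitation) used as reference.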

PKAc = PKAc (Homo sapiens, UniProt P17612); details: 100 μM ATP and 30 μM TAMRA-Kemptide substrate; logarithm of IC50; cited from earlier work

Q: Which Ki (PKGIα [1]) does the source give for `O=S(=O)(NCCNCC=Cc1ccc(Br)cc1)c1cccc2cnccc12` [H89, N-[2-(p-bromocinnamylamino)ethyl]-5-isoquinoline-sulfonamide] here?
A: The Ki was 480 nM.

Q: And the IC50 (PKGIα [2])?
A: Its IC50 is 1.1 µM.

Q: And the IC50 (PKGIα [3])?
A: The IC50 was 3.02 µM.

Q: For `CSCC[C@H](NC(=O)[C@H](C)NC(=O)[C@H](CC(C)C)NC(=O)[C@H](C)NC(=O)[C@H](CCCCN)NC(=O)[C@H](CCCCN)NC(=O)[C@H](CCCNC(=N)N)NC(=O)[C@H](CCCCN)NC(=O)[C@H](C)NC(=O)[C@H](CCC(N)=O)NC(=O)[C@@H](N)[C@@H](C)O)C(=O)N[C@@H](C)C(N)=O` [WW21], which IC50 (PKGIα [2]) is on record?
A: The IC50 was 251 µM.

Q: Which “log IC50, PKGIα, FA (displacement)” value (PKGIα [3]) does the source give for `Nc1ncnc2c1ncn2[C@@H]1O[C@H](COP(=O)(O)OP(=O)(O)OP(=O)(O)O)[C@@H](O)[C@H]1O` [ATP] here?
A: Its value is −2.02 (0.33).

Q: What about the Km (PKGIα [4]; PKGIα-catalysed phosphorylation) of the same molecule?
A: Its Km is 20 µM.

Q: Which “log IC50, PKGIα, FA (displacement)” value (PKGIα [3]) does the source give for `Nc1ncnc2c1ncn2[C@@H]1O[C@H](COP(=O)(O)OP(=O)([O-])OP(=O)([O-])O)[C@@H](O)[C@H]1O.[Mg+2]` [MgATP] here?
A: The value was −2.35 (0.08).

Q: What does the source list for `CN(C)c1ccc2c(-c3ccc(C(=O)NCCCC[C@@H](NC(=O)[C@@H](CCCNC(=N)N)NC(=O)[C@@H](CCCNC(=N)N)NC(=O)[C@@H](CCCNC(=N)N)NC(=O)[C@@H](CCCNC(=N)N)NC(=O)[C@@H](CCCNC(=N)N)NC(=O)[C@@H](CCCNC(=N)N)NC(=O)CCCCCNCCNS(=O)(=O)c4cccc5cnccc45)C(N)=O)cc3C(=O)[O-])c3ccc(=[N+](C)C)cc-3oc2c1` [ARC-1059, H9-Hex-(D-Arg)6-[D-Lys(TAMRA)]-NH2] (Isoquinoline5sulfonyl-[X1][dR][dR][dR][dR][dR][dR][dK](X2)-NH2)?
A: increase of affinity towards PKGIα by addition of cGMP (PKGIα [5]): 8 fold; internalization in smooth muscle tissue, concentration dependence ([6]; 100 nM, 1 μM or 10 μM): not well observable at concentrations lower than 1 μM; incubation time after which internalization into tissue cells was observable ([6]; 10 μM, nucleus not yet stained): 20 min; internalization into vascular smooth muscle cells ([6]; intact pial arteries from rat brain, incubation 20, 40 or 60 min at room temperature): internalized into vascular smooth muscle cells

Q: For `COC(=O)[C@@]1(OC)C[C@H]2O[C@]1(C)n1c3ccccc3c3c4c(c5c6ccccc6n2c5c31)C(=O)N(C)C4` [KT-5823], which “displacement of ARC-1059 from its complex with PKGIα” value (PKGIα [3]; assay format not stated) is on record?
A: The value was “failed to displace ARC-1059”.

Q: Which Ki (PKGIα [1]) does the source give for `NCCNS(=O)(=O)c1cccc2cnccc12` [H9] here?
A: The Ki was 870 nM.

Q: What about the “log IC50, PKGIα, Inhibition” value (PKGIα [4]; 100 μM ATP and 11 μM TQAKRKKSLAMA substrate, presence of cGMP, logarithm of IC50) of the same molecule?
A: Its value is −6.85 (0.02).

Q: What about the IC50 (PKGIα [4]; read-out: inhibition IC50, 100 μM ATP, 11 μM substrate peptide, presence of cGMP) of the same molecule?
A: Its IC50 is 141 nM.

Q: And the “log IC50, PKAc, Inhibition” value (PKAc)?
A: The value was −5.43 ^b [36].
